Source: PubChem
Hep lipid drop – modulators of hepatic lipid droplet formation; 240,000 compounds, 0.4% hits; inhibition, % at 6.5 µM; AML12 mouse hepatocytes, oleate lipid droplets, BODIPY imaging; AID 1656;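 active means lipid droplet intensity inhibited by at least 50%, with more than 500 cells counted; inconclusive means wells with under 300 cells, treated as cytotoxic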
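Test system: AML12 hepatocytes (mouse); reagent: oleate loading, 100 µM; dosing: one dose, 6.5 µM compound; incubation: overnight exposure; signal: fluorescence imaging, 20x objective, two fields per well; read-out basis: % inhibition of corrected integrated BODIPY droplet signal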
aDG glyco up – alpha-DG glycosylation activation; Pro5-aDG cells, alpha-DG glycosylation AlphaScreen (IIH6); 0% Pro5, 100% B10-LARGE cell signal; activation, % at 10 µM; 360,000 compounds, 0.22% hits; AID 624168;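 active means activation of at least 8% versus controls, or a plate z-score of at least 8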;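 further: Pro5 are CHO cells carrying HIG-tagged alpha-DG that lacks glycosylation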
GASC-1 inh – human JMJD2C demethylase inhibition; Q9H3R0; GST-JMJD2C(1-420) H3K9me3 demethylation, DELFIA europium; inhibition, % at 2.35 µM; 330,000 compounds, 0.069% hits; AID 2099;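 active means more than half of a compound's replicate wells show inhibition beyond 50%, single wells judged on their own value; inconclusive means some, but no more than half, of replicates pass 50% inhibition; inactive means no replicate passes 50% inhibition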;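 further: signal counts dimethyl H3K9 product captured on neutravidin plate; 0% = median of DMSO wells and 100% = 0.3 times that DMSO median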
Target sequence (Q9H3R0 1-420 limits assumed): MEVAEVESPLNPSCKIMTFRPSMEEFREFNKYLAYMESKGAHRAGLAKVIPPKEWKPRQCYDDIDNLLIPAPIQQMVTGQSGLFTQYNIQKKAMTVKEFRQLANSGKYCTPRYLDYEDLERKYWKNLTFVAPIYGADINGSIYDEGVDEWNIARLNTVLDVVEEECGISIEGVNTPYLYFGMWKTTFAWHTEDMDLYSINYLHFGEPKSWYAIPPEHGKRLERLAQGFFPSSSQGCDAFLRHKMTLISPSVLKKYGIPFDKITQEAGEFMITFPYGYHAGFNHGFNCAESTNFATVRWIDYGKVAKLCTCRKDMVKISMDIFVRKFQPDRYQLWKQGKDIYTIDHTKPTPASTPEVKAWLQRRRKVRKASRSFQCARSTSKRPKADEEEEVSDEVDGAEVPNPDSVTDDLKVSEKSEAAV
GC-B act – GC-B (human) receptor activation. P20594. HEK293-GC-B cells, CNP EC30, cGMP TR-FRET; 0% at EC30 CNP, 100% saturating CNP. activation, % at 10 µM. 370,000 compounds, 0.11% hits. AID 1920062;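 active means activation at 10 µM reaching about 35% in either raw or pattern-adjusted values, limit read from the data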
NR3A LBD binder – modulates the human NR3A ligand-binding domain | NR3A LBD differential scanning fluorimetry, Tm shift; 0% = protein alone, 100% = glycine-bound protein | Tm shift relative to glycine control, % at 25 µM | 340,000 compounds, 2.5% hits | AID 1259313;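 active means melting temperature shift of at least 10% of the positive control shift, at one fixed dose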
NPR1 activator – GC-A (human) enzyme activation. P16066. HEK293 GC-A cells, cGMP TR-FRET, EC30 ANP; 0% at EC30 ANP, 100% saturating ANP. activation, % at 10 µM. 370,000 compounds, 0.14% hits. AID 1671463; in the data active means activation above about 40%
* marks the source's active call; other numbers are inactive results; ! = not confirmed by another sample. The list is not random: actives were taken first. Their share in the collection is about 3%.

For Cc1c(C(=O)Nc2ccc(-n3cnnn3)cc2)oc2ccccc12 the results were aDG glyco up 0.8, GASC-1 inh 8.8, GC-B act 4.8, NR3A LBD binder 26.8* and NPR1 activator -1.3.
For Cc1c(C(C)C)c(=O)n(-c2ccc(S(=O)(=O)NC3CCCCC3)cc2)n1C the results were Hep lipid drop 2.5, aDG glyco up 6.0, GASC-1 inh 2.5, GC-B act 0.8, NR3A LBD binder -1.4 and NPR1 activator 3.1.
`Cn1nc(C(=O)Nc2ccc(-n3cnnn3)cc2)c2ccccc2c1=O` gave aDG glyco up -0.4, GASC-1 inh 1.1, GC-B act -5.1, NR3A LBD binder -4.4 and NPR1 activator -0.5.
`CCN(CC)CCCNC(=O)c1cn(C(C)c2ccccc2)nn1` (stereo not drawn) gave GC-B act -2.9 and NPR1 activator 1.8.
Screening CC1(C)CC[C@]2(C(=O)O[C@@H]3OC(CO)[C@@H](O)[C@H](O)[C@H]3O)CC[C@]3(C)C(=CCC4[C@@]5(C)CC[C@H](O[C@@H]6OC(C(=O)O)[C@@H](O)[C@H](O)[C@H]6O)C(C)(C)C5CC[C@]43C)[C@@H]2C1 (stereo partly drawn) returned aDG glyco up 0.2, GASC-1 inh -1.5, GC-B act 5.2, NR3A LBD binder 0.3 and NPR1 activator 2.8.
For Cc1ccc(-c2cc(C(=O)N/N=C/c3c[nH]c4ccccc34)n[nH]2)o1 the results were Hep lipid drop 26.1, aDG glyco up -0.3, GASC-1 inh 24.7, GC-B act -3.5, NR3A LBD binder 27.7* and NPR1 activator -5.3.
Screening COc1ccc(OC)c(NC(=O)Cn2c(=O)n(CC3CCCO3)c(=O)c3cc(OC)c(OC)cc32)c1 (stereo not drawn) returned Hep lipid drop 5.3, aDG glyco up -0.3, GASC-1 inh 13.9, GC-B act 1.0, NR3A LBD binder -1.8 and NPR1 activator 11.1.
`C[C@H](CO)N1C[C@H](C)[C@@H](CN(C)C(=O)Nc2ccnc(N3CCOCC3)c2)OCc2cn(nn2)CCCC1=O` gave GC-B act -1.7 and NPR1 activator -0.3.
For CCOc1cc(C2C(C(=O)c3ccco3)=C(O)C(=O)N2CC2CCCO2)ccc1O (stereo not drawn) the results were Hep lipid drop 14.5, aDG glyco up 0.0, GASC-1 inh -4.4, GC-B act -4.6, NR3A LBD binder 2.2 and NPR1 activator 3.6.
For Cc1cccc2cc(CN(CC3CCCO3)C(=S)NCc3ccco3)c(=O)[nH]c12 (stereo not drawn) the results were Hep lipid drop 15.9, aDG glyco up 0.1, GASC-1 inh 7.2, GC-B act 9.2, NR3A LBD binder 13.0* and NPR1 activator -3.5.
For COc1cc(Nc2ccccc2Cl)c([N+](=O)[O-])nc1[N+](=O)[O-] the results were Hep lipid drop 9.0, aDG glyco up 0.1, GASC-1 inh 15.4, GC-B act -4.3, NR3A LBD binder 11.0* and NPR1 activator 17.4.
For COC(=O)Cn1c(=NC(=O)c2cc(-c3cccs3)nc3ccccc23)sc2cc(S(N)(=O)=O)ccc21 the results were Hep lipid drop 30.8, aDG glyco up 0.0, GASC-1 inh -9.0, GC-B act 0.6, NR3A LBD binder 15.9* and NPR1 activator 5.8.
CCOC(=O)Cn1c(=NC(=O)c2cc(-c3cccs3)nc3ccccc23)sc2cc(S(N)(=O)=O)ccc21 was read as Hep lipid drop 5.8, aDG glyco up 0.0, GASC-1 inh -10.5, GC-B act -2.8, NR3A LBD binder 26.1* and NPR1 activator -3.9.
For CC(C)c1c(C(=O)N/N=C/c2cccc(OCc3ccc(F)cc3)c2)nnn1-c1nonc1N the results were Hep lipid drop -4.0, aDG glyco up -0.3, GASC-1 inh -2.4, GC-B act 3.5, NR3A LBD binder 26.9* and NPR1 activator -0.3.
Cc1c(C(C)C)c(=O)n(-c2ccc(S(=O)(=O)NCc3ccccc3)cc2)n1C was read as Hep lipid drop -6.8, aDG glyco up 8.4*, GASC-1 inh -5.5, GC-B act -3.1, NR3A LBD binder 2.5 and NPR1 activator -0.4.
For Cc1csc(N=Nc2ccc(N(C)C)cc2)[n+]1[O-] the results were aDG glyco up -0.5, GC-B act -60.3 and NPR1 activator -54.8.
`O=S(=O)(Nc1ccc(-n2cnnn2)cc1)c1cccc(Cl)c1` gave aDG glyco up -0.2, GC-B act -2.2, NR3A LBD binder -4.9 and NPR1 activator 2.1.
CCCn1c(O)c(C=Nc2ccccc2)sc1=S was read as Hep lipid drop -1.9, aDG glyco up 0.1, GASC-1 inh 8.0, GC-B act 4.9, NR3A LBD binder -7.4 and NPR1 activator 6.2.
For O=C(NCCO)[C@H](Cc1ccccc1)NC1(C(=O)NCCc2c[nH]c3ccccc23)CCCCC1 the results were GC-B act -6.6 and NPR1 activator -0.6.
Cc1ccc(S(=O)(=O)Nc2cccc3c2O[C@H](CN(C)Cc2ccc(-c4ccccc4)cc2)[C@@H](C)CN([C@H](C)CO)C3=O)cc1 was read as aDG glyco up 0.6, GASC-1 inh -16.5, GC-B act 0.8, NR3A LBD binder -3.1 and NPR1 activator 3.6.
Screening CCN(CC)Cc1ccc(OC)c(Cl)c1 returned Hep lipid drop 5.2, aDG glyco up 0.0, GASC-1 inh -1.6, GC-B act 6.0, NR3A LBD binder 13.9* and NPR1 activator -5.9.
O=C1OCCN1C(=O)[C@H]1[C@H](c2ccc(Cl)cc2)C(c2ccccc2)=NN1c1ccc(Br)cc1 was read as aDG glyco up 0.4, GC-B act 2.3, NR3A LBD binder 15.4* and NPR1 activator -0.3.
For CC(C)CN1C(=O)C[C@@]2(C(=O)N(C)c3ccc(NS(=O)(=O)C4CC4)cc32)C1c1ccccc1 (stereo partly drawn) the results were GC-B act -10.4 and NPR1 activator -1.4.
Nc1[nH]n(-c2ccccc2)c(=O)c1N=Nc1ccccc1[N+](=O)[O-] was read as Hep lipid drop 7.4, aDG glyco up -0.6, GASC-1 inh -4.0, GC-B act -2.6, NR3A LBD binder 21.0* and NPR1 activator -4.7.
`CCCCCCCCN1C(=O)[C@H](CC(=O)NCCCC)C[C@@]2(C(=O)OC)CC(C)(C)CC=C12` gave aDG glyco up 0.1, GC-B act 2.8 and NPR1 activator -2.9.
For COc1ccc2nc(NC(=O)c3sc4nc(C)cc(C)c4c3N)sc2c1 the results were Hep lipid drop -1.0, aDG glyco up -0.1, GASC-1 inh -7.0, GC-B act 2.7, NR3A LBD binder 27.8* and NPR1 activator 9.3.
